Test results: ChEMBL document CHEMBL5385868, “Bifunctional carbazole derivatives for simultaneous therapy and fluorescence imaging in prion disease murine cell models” (Eur J Med Chem, 2023)
Active and inactive are the calls of the source. The calls are words filed in the database; no cut-off is given here.

How the values were obtained:
[1] = Cytotoxicity against RML infected mouse ScGT1 cells assessed as reduction in cell viability at 10 uM measured after 5 days by MTT assay relative to control; format: toxicity, cell-based; details: scgt1, 120 h, time 5 day
Outline: (§1)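 MTT viability in RML-infected ScGT1 cells after 5 days exposure to 0.1, 1 or 10 µM compound, vehicle control. MTT 5 mg/mL in PBS for 3 h at 37 °C, 5% CO2; dissolved in DMSO/2-propanol (1:1), 30 min at room temperature, then plate read; triplicate.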

[2] = Anti-prion activity against RML infected mouse ScGT1 cell lysate assessed as PrPSc residual level at 10 uM measured after 5 days by Western blot analysis relative to control; format: functional; details: time 5 day
Outline: (§2)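 RML-infected ScGT1 cells, confluent, split 1:10 and seeded in triplicate; compound (DMSO stock diluted in water) added to medium two days after seeding at 0.1, 1 or 10 µM, vehicle control; 5 days treatment. Lysates (1 mg/mL) digested with 20 µg/mL PK, 1 h, 37 °C, stopped with PMSF, ultracentrifuged; pellets blotted with anti-PrP Fab D18. PrPSc remaining expressed relative to untreated lysates.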

[3] = Anti-prion activity against RML infected mouse ScGT1 cell lysate assessed as PrPSc residual level at 0.1 uM measured after 5 days by Western blot analysis relative to control; format: functional; details: time 5 day; outline: as §2
[4] = Anti-prion activity against RML infected mouse ScGT1 cell lysate assessed as PrPSc residual level at 1 uM measured after 5 days by Western blot analysis relative to control; format: functional; details: time 5 day; outline: as §2
[5] = Cytotoxicity against RML infected mouse ScGT1 cells assessed as reduction in cell viability at 1 uM measured after 5 days by MTT assay relative to control; format: toxicity, cell-based; details: scgt1, 120 h, time 5 day; outline: as §1
[6] = Cytotoxicity against RML infected mouse ScGT1 cells assessed as reduction in cell viability at 0.1 uM measured after 5 days by MTT assay relative to control; format: toxicity, cell-based; details: scgt1, 120 h, time 5 day; outline: as §1
GT1 = assay: Anti-prion activity against mouse GT1 cells assessed as reduction in PrPSc level at 0.1 to 10 uM measured after 5 days by Western blot analysis; format: functional, cell-based; details: dose 0.1-10 µM, time 5.0 day
[7] = Anti-prion activity against RML infected mouse ScGT1 cell assessed as PrPSc clearance level measured after 5 days by Western blot analysis; format: functional, cell-based; details: ScGT1, 120 h; outline: as §2
[8] = Anti-prion activity against RML infected mouse ScGT1 cells assessed as reduction in PrPSc level measured after 5 days by Western blot analysis; format: functional, cell-based; details: ScGT1, 120 h; outline: as §2
[9] = (§3) Anti-prion activity against RML infected mouse ScGT1 cells assessed as inhibition of PrPSc formation measured after 5 days by Western blot analysis; format: functional; details: dose 0.1-10 µM; time 5 day; outline: as §2
ScGT1 = assay: as §3; format: functional; details: dose 0.1-10 µM, time 5.0 day; outline: as §2
[10] = molecular target: Major prion protein (Mus musculus) (UniProt P04925); assay: Inhibition of full length recombinant mouse PrP (89 to 231 residues) expressed in Escherichia coli BL21 (DE3) cells to PrPSc conversion assessed as vCJD prion amplification at 10 uM in presence of PMCA
Major prion protein (Mus musculus), sequence (P04925 whole entry, the tested form may be a part): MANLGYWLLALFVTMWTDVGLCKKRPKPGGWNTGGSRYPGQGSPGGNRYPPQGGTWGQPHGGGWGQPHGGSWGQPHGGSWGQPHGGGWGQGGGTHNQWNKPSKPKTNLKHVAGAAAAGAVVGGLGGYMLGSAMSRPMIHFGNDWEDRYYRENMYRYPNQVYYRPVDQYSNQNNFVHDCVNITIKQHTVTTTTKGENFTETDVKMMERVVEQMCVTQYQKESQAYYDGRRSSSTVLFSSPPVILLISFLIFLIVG
Outline: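 vCJD prions serially diluted 10^-5 to 10^-8 into 10% brain homogenate from Tg(MHu2M) mice expressing chimeric human-murine PrP, in conversion buffer with 0.05% digitonin. Substrate supplemented with PBS or 10 µM compound. PMCA: incubation at 37/40 °C with 40 s sonication pulses at 270–280 W.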

[11] = molecular target: Major prion protein (Mus musculus) (UniProt P04925); assay: Inhibition of full length recombinant mouse PrP (89 to 231 residues) expressed in Escherichia coli BL21 (DE3) cells to PrPSc conversion assessed as vCJD prion amplification at 10 uM
N2a [12] = assay: Effect on N2a mouse cells assessed appearance of protein clusters measured after 60 mins by fluorescence based confocal microscopy based analysis; format: functional, cell-based
Outline: (§4)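 N2a cells on coverslips at semi-confluence for 24 h, fixed in 4% paraformaldehyde, permeabilised with 0.2% Triton X-100, denatured with 6 M GdnHCl for 10 min, blocked with 1% BSA, then stained with 0.025% compound for 60 min. Anti-PrP mAb W226 as counterstain, DAPI for nuclei; confocal imaging with FITC/TRITC filters.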

[13] = molecular target: Major prion protein (Mus musculus) (UniProt P04925); assay: Inhibition of full length recombinant mouse PrP (89 to 231 residues) expressed in Escherichia coli BL21 (DE3) cells to PrPSc conversion assessed as RML amplification at 10 uM
[14] = molecular target: Major prion protein (Mus musculus) (UniProt P04925); assay: Inhibition of full length recombinant mouse PrP (89 to 231 residues) expressed in Escherichia coli BL21 (DE3) cells to PrPSc conversion assessed as lag time for protein aggregation at 20 uM measured after 72 hrs by spectramax fluorescence microplate reader analysis
[15] = molecular target: Major prion protein (Mus musculus) (UniProt P04925); assay: Inhibition of full length recombinant mouse PrP (89 to 231 residues) expressed in Escherichia coli BL21 (DE3) cells to PrPSc conversion assessed as RML amplification at 10 uM in presence of PMCA
[16] = molecular target: Major prion protein (Mus musculus) (UniProt P04925); assay: Inhibition of full length recombinant mouse PrP (89 to 231 residues) expressed in Escherichia coli BL21 (DE3) cells to PrPSc conversion assessed as lag time for protein aggregation at 4 uM measured after 72 hrs by spectramax fluorescence microplate reader analysis
N2a [17] = assay: Effect on N2a mouse cells assessed appearance of protein aggregates measured after 60 mins by fluorescence based confocal microscopy based analysis; format: functional, cell-based; outline: as §4
[18] = Anti-prion activity against 22L prion infected mouse ScGT1 cells assessed as reduction in PrPSc level measured after 5 days by Western blot analysis; format: functional, cell-based; details: ScGT1, 120 h
Outline: (§5)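 22L-infected ScGT1 or ScN2a cells given compound in medium (vehicle ≤0.001% DMSO), triplicate. Lysates digested with 20 µg/mL PK for 1 h at 37 °C, stopped with PMSF, ultracentrifuged; PK-resistant PrP detected by Western blot with anti-PrP Fab D18 and HRP-conjugated secondary, ECL read-out.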

ScN2a = assay: Anti-prion activity against 22L prion infected mouse ScN2a cells assessed as reduction in PrPSc level measured after 5 days by Western blot analysis; format: functional, cell-based; details: 120 h; outline: as §5
[19] = molecular target: Major prion protein (Mus musculus) (UniProt P04925); assay: Inhibition of full length recombinant mouse PrP (89 to 231 residues) expressed in Escherichia coli BL21 (DE3) cells to PrPSc conversion assessed as lag time for protein aggregation at 40 uM measured after 72 hrs by spectramax fluorescence microplate reader analysis

## O=C(Cn1ccnc1)Nc1ccc2[nH]c3ccc(NC(=O)Cn4ccnc4)cc3c2c1
[1]
  Activity: 77%
[2]
  Activity: 74%
[3]
  Activity: 120%
[4]
  Activity: 98%
[5]
  Cell viability (% of control): 89%
[6]
  Cell viability relative to control: 100%

## O=C(CN1CCOCC1)Nc1ccc2[nH]c3ccc(NC(=O)CN4CCOCC4)cc3c2c1
[1]
  Activity: 84%
[2]
  Activity: 59%
[3]
  Activity: 96%
[4]
  Activity: 102%
[5]
  Cell viability (% of control): 86%
[6]
  Cell viability relative to control: 101%

## CCN(CC)CC(=O)Nc1ccc2[nH]c3ccc(NC(=O)CN(CC)CC)cc3c2c1
GT1
  Activity: inactive
[1]
  Activity: 103%
[2]
  Activity: 31%
[7]
  EC50: 8 µM
[3]
  Activity: 84%
[8]
  EC50: 2.25 µM
[4]
  Activity: 57%
[5]
  Cell viability (% of control): 99%
[6]
  Cell viability relative to control: 108%

## O=C(CN1CCCC1)Nc1ccc2[nH]c3ccccc3c2c1
[1]
  Activity: 29%
[2]
  Activity: 26%
[3]
  Activity: 78%
[4]
  Activity: 75%
[5]
  Cell viability (% of control): 72%
[6]
  Cell viability relative to control: 83%

## O=C(CN1CCCC1)Nc1ccc2[nH]c3ccc(NC(=O)CN4CCCC4)cc3c2c1
[1]
  Activity: 71%
[2]
  Activity: 27%
[9]
  Activity: 7.4 µM
ScGT1
  Activity: Dose-Dependent Effect
[3]
  Activity: 148%
[4]
  Activity: 103%
[5]
  Cell viability (% of control): 85%
[6]
  Cell viability relative to control: 118%

## O=C(CN1CCCC1)Nc1ccc(Cc2ccc(NC(=O)CN3CCCC3)cc2)cc1
GT1
  Activity: inactive
[1]
  Activity: 50%
[2]
  Activity: 13%
[9]
  Activity: 7.8 µM
[7]
  EC50: 2.5 µM
[3]
  Activity: 127%
[4]
  Activity: 103%
[5]
  Cell viability (% of control): 69%
[6]
  Cell viability relative to control: 85%

## O=C(CN1CCN(c2ccccc2)CC1)Nc1ccc2[nH]c3ccc(NC(=O)CN4CCN(c5ccccc5)CC4)cc3c2c1
[1]
  Activity: 63%
[2]
  Activity: 134%
[3]
  Activity: 124%
[4]
  Activity: 136%
[5]
  Cell viability (% of control): 73%
[6]
  Cell viability relative to control: 71%

## CN1CCN(CC(=O)Nc2ccc3[nH]c4ccc(NC(=O)CN5CCN(C)CC5)cc4c3c2)CC1
[1]
  Activity: 47%
[2]
  Activity: 28%
[3]
  Activity: 85%
[4]
  Activity: 46%
[5]
  Cell viability (% of control): 70%
[6]
  Cell viability relative to control: 99%

## O=C(CN1CCCCC1)Nc1ccc2[nH]c3ccc(NC(=O)CN4CCCCC4)cc3c2c1
[1]
  Activity: 69%
[2]
  Activity: 44%
[3]
  Activity: 109%
[4]
  Activity: 105%
[5]
  Cell viability (% of control): 76%
[6]
  Cell viability relative to control: 81%

## CC(C)N(CC(=O)Nc1ccc2[nH]c3ccc(NC(=O)CN(C(C)C)C(C)C)cc3c2c1)C(C)C
[1]
  Activity: 61%
[2]
  Activity: 24%
[3]
  Activity: 73%
[4]
  Activity: 39%
[5]
  Cell viability (% of control): 75%
[6]
  Cell viability relative to control: 92%

## CN(C)CC(=O)Nc1ccc2[nH]c3ccc(NC(=O)CN(C)C)cc3c2c1
GT1
  Activity: inactive
[10]
  inhibition: inactive
[1]
  Activity: 95%
[2]
  Activity: 17%
[11]
  inhibition: inactive
N2a [12]
  Activity: inactive
[13]
  inhibition: inactive
[14]
  TIME: 5 h
[15]
  inhibition: Active
[16]
  TIME: 21.5 h
[7]
  EC50: 6.6 µM
N2a [17]
  Activity: Active
[3]
  Activity: 130%
[8]
  EC50: 1.35 µM
[4]
  Activity: 47%
[18]
  EC50: 33.5 µM
ScN2a
  EC50: 7.3 µM
[19]
  TIME: 9.5 h
[5]
  Cell viability (% of control): 99%
[6]
  Cell viability relative to control: 111%
